Results published in ChEMBL document CHEMBL1151452, “Novel trypanocidal analogs of 5'-(methylthio)-adenosine” (Antimicrob Agents Chemother, 2008).
Calls of active or inactive are those of the source. No cut-off for these calls is given here.

Key:
[1] = tested on: Trypanosoma brucei brucei; assay: Activity at bloodstream Trypanosoma brucei brucei 5'-deoxy-5'-(methylthio)-adenosine phosphorylase by spectrophotometry relative to control; set-up: concentration or dose not given beside the values; conditions: LAB 110 EATRO
How it was run: (§1)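 Enzyme was a cell-free extract of bloodstream trypanosomes harvested from rats. It was prepared by freeze-thawing three times in dry ice-methanol, spinning at 5,000 × g for 10 min, and dialysing 1 h (0.05 M Tris-HCl, 0.1 mM EDTA, 1 mM 2-mercaptoethanol, pH 7.4) to remove phosphate. The mix held 0 or 50 mM potassium phosphate pH 7.4, xanthine oxidase and 25–500 μM substrate. Adenine-derived 2,8-dihydroxyadenine was read at 305 nm over 1 h at 37°C. Activity is expressed relative to MTA.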

[2] = tested on: Trypanosoma brucei brucei; assay: Antitrypanosomal activity against bloodstream form of Trypanosoma brucei brucei LAB 110 EATRO after 48 hrs by Z1 zoulter counter; assay type: functional, organism-based; conditions: for IC50: Trypanosoma brucei, LAB 110 EATRO, 48 h
How it was run: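 Bloodstream forms were grown axenically in HMI-18 (IMDM with 1 μM hypoxanthine and 20% horse serum). Compounds were dissolved in water or DMSO, with final DMSO ≤0.3%. […] Parasites were counted by Coulter counter.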

Mus musculus = organism: Mus musculus; assay: Activity at mouse liver 5'-deoxy-5'-(methylthio)-adenosine phosphorylase; set-up: concentration or dose not given beside the values
[3] = tested on: Trypanosoma brucei brucei; assay: Activity at bloodstream Trypanosoma brucei brucei 5'-deoxy-5'-(methylthio)-adenosine phosphorylase by spectrophotometry in presence of 50 mM PO4- relative to control; conditions: LAB 110 EATRO; how it was run: as §1
[4] = tested on: Trypanosoma brucei brucei; assay: Growth stimulation of diamidine and melarsoprol-resistant bloodstream form of Trypanosoma brucei brucei isolate KETRI 243-As10-3 at 100 uM after 48 hrs by Z1 zoulter counter; assay type: functional, organism-based
[5] = tested on: Trypanosoma brucei rhodesiense; assay: Growth stimulation of pentamidine and melarsoprol-resistant bloodstream form of Trypanosoma brucei rhodesiense isolate KETRI 243 at 100 uM after 48 hrs by Z1 zoulter counter

Row | Structure (SMILES) | Activity [1] [%] | IC50 [2] [µM] | Activity [3] [%] | other results
1 | CCCSC[C@H]1O[C@@H](n2cnc3c(N)ncnc32)[C@H](O)[C@@H]1O | 26 | 46 | 57.5 | Activity (Mus musculus): 100%
2 | CC(=O)OCCSC[C@H]1O[C@@H](n2ccc3c(N)ncnc32)[C@H](OC(C)=O)[C@@H]1OC(C)=O |  | 0.145 |  | 
3 | Nc1ncnc2c1ncn2[C@H]1CC[C@@H](CSCCO)O1 | 18 | 100 | 17 | 
4 | Nc1ncnc2c1ncn2[C@H]1C[C@H](O)[C@@H](CSCCO)O1 | 81 | > 100 | 100 | Activity [4]: Active
5 | Nc1ncnc2c1nnn2[C@@H]1O[C@H](CSCCO)[C@@H](O)[C@H]1O |  | 7 |  | 
6 | CC(=O)OCCSC[C@H]1O[C@@H](n2cnc3c(C)ncnc32)[C@H](OC(C)=O)[C@@H]1OC(C)=O |  | 9.3 |  | 
7 | Nc1ncnc2c1ncn2[C@@H]1O[C@H](CSCCCF)[C@@H](O)[C@H]1O | 31.3 | 120 | 47.5 | Activity (Mus musculus): 64%
8 | CNC[C@H]1O[C@@H](n2cnc3c(N)ncnc32)[C@H](O)[C@@H]1O | 0 | > 100 | 4 | 
9 | Nc1ncnc2c1ncn2COCCSCCO | 78 | 64 | 56 | 
10 | NCCCSC[C@H]1O[C@@H](n2cnc3c(N)ncnc32)[C@H](O)[C@@H]1O | 60 | > 100 | 46 | 
11 | CSC[C@H]1O[C@@H](n2ccc3c(NC(C)=O)ncnc32)[C@H](OC(C)=O)[C@@H]1OC(C)=O |  | 46 |  | 
12 | CC(=O)OCCSC[C@H]1O[C@@H](n2cnc3cncnc32)[C@H](OC(C)=O)[C@@H]1OC(C)=O |  | 3.65 |  | 
13 | COC(=O)CSC[C@H]1O[C@@H](n2cnc3c(N)ncnc32)[C@H](O)[C@@H]1O | 34 | 130 | 84 | 
14 | CC(=O)OCCSC[C@H]1O[C@@H](n2cnc3c(N)nc(N)nc32)[C@H](OC(C)=O)[C@@H]1OC(C)=O |  | 12.5 |  | 
15 | CSC[C@H]1O[C@@H](n2ccc3c(N)ncnc32)[C@H](O)[C@@H]1O | 0 | 67 | 0 | 
16 | CC(=O)OCCSC[C@H]1O[C@@H](n2cnc3c(N)ncnc32)C[C@@H]1OC(C)=O |  | 22 |  | 
17 | OCCSC[C@H]1O[C@@H](n2cnc3c2ncn2ccnc32)[C@H](O)[C@@H]1O | 62 | > 100 | 56 | 
18 | CC(=O)O[C@@H]1[C@H](OC(C)=O)[C@@H](CSCCF)O[C@H]1n1cnc2c(N)ncnc21 |  | 0.83 |  | 
19 | Nc1ncnc2c1ncn2C[C@H](O)CSCCO |  | 60 |  | 
20 | Nc1ncnc2c1ncn2[C@@H]1O[C@H](CSCCCO)[C@@H](O)[C@H]1O | 27.4 | 170 | 72.5 | 
21 | NCCSC[C@H]1O[C@@H](n2cnc3c(N)ncnc32)[C@H](O)[C@@H]1O |  | > 100 |  | Activity [5]: Active
22 | Nc1ncnc2c1ncn2[C@@H]1O[C@H](CSCCO)[C@@H](O)[C@H]1O | 100 | 0.54 | 96 | 

Row | Structure (SMILES) | Activity [1] [%] | IC50 [2] [µM] | Activity [3] [%] | other results
23 | Nc1ncnc2c1ccn2[C@@H]1O[C@H](CSCCO)[C@@H](O)[C@H]1O | 0 | 0.042 | 0 | 
24 | CC(=O)OCCSC[C@@H]1C[C@@H](OC(C)=O)[C@H](n2cnc3c(N)ncnc32)O1 |  | 0.64 |  | 
25 | CC(=O)OCCSC[C@H]1O[C@@H](n2cnc3c(F)ncnc32)[C@H](OC(C)=O)[C@@H]1OC(C)=O |  | > 100 |  | 
26 | Cc1ncnc2c1ncn2[C@@H]1O[C@H](CSCCO)[C@@H](O)[C@H]1O | 25 | 24.5 | 2 | 
27 | CSC[C@H]1O[C@@H](n2cnc3c(N)ncnc32)[C@H](O)[C@@H]1O [METHYLTHIOADENOSINE] | 100 | 100 | 100 | Activity (Mus musculus): 100%
28 | OCCSC[C@H]1O[C@@H](n2cnc3cncnc32)[C@H](O)[C@@H]1O | 4 | 34 | 11 | 
29 | Nc1nc(F)nc2c1ncn2[C@@H]1O[C@H](CSCCO)[C@@H](O)[C@H]1O | 106 | 1.9 | 148 | 
30 | Nc1ncnc2c1ncn2[C@@H]1O[C@H](CSCCO)C[C@H]1O | 37.8 | 12.5 | 39.4 | 
31 | Nc1ncnc2c1ncn2C[C@@H](O)CSCCO |  | > 100 |  | 
32 | Nc1nc(N)c2ncn([C@@H]3O[C@H](CSCCO)[C@@H](O)[C@H]3O)c2n1 | 18 | 3.9 | 29 | 
33 | CC(=O)OCCSC[C@H]1O[C@@H](n2cnc3c(N)ncnc32)[C@H](OC(C)=O)[C@@H]1OC(C)=O |  | 0.32 |  | 
34 | CC(=O)OCCSC[C@H]1O[C@@H](n2cnc(C(N)=O)n2)[C@H](OC(C)=O)[C@@H]1OC(C)=O |  | 26.5 |  | 
35 | NC(=O)c1ncn([C@@H]2O[C@H](CSCCO)[C@@H](O)[C@H]2O)n1 | 70 |  | 61 | Activity [5]: Active; inhibition (INH) [2]: 9%
36 | OCCSC[C@H]1O[C@@H](n2cnc3c(O)ncnc32)[C@H](O)[C@@H]1O | 0 | > 100 | 0 | 
37 | CCSC[C@H]1O[C@@H](n2cnc3c(N)ncnc32)[C@H](O)[C@@H]1O | 26.9 |  | 76.2 | Activity (Mus musculus): 100%
38 | Nc1ncnc2c1ncn2[C@@H](CO)O[C@@H](CO)CSCCO | 0 | 14 | 44 | 
39 | Nc1ncnc2c1ncn2[C@@H]1O[C@H](CSCCF)[C@@H](O)[C@H]1O | 29.3 | 0.2 | 75.3 | Activity (Mus musculus): 64%
40 | CC(=O)OCCSC[C@H](COC(C)=O)O[C@H](COC(C)=O)n1cnc2c(N)ncnc21 |  | 5.3 |  | 
41 | CC(=O)OCCSC[C@H]1O[C@@H](n2cnc3c(N)nc(F)nc32)[C@H](OC(C)=O)[C@@H]1OC(C)=O |  | 2.75 |  | 
42 | OCCSC[C@H]1O[C@@H](n2cnc3c(F)ncnc32)[C@H](O)[C@@H]1O | 60 | > 100 | 42 | 
43 | Nc1ncnc2c([C@@H]3N[C@H](CSCCO)[C@@H](O)[C@H]3O)c[nH]c12 |  | > 10 |  | 
44 | CC(=O)OCCSC[C@H]1O[C@@H](n2cnc3c2ncn2ccnc32)[C@H](OC(C)=O)[C@@H]1OC(C)=O |  | 35 |  | 
